Rows were chosen to be rich in hits. Some 4.1% of all compounds tested hit in one or more screens of this group.
MPTP block = inhibitors of mitochondrial permeability transition pore; isolated mouse mitochondria, Ca2+ swelling absorbance, 30 min; inhibition, % at 10 µM; hit rate 1.4% among 360,000;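 active means inhibition of 50% or more, scaled per plate between neutral and stimulator controls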;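 further: 0% = DMSO wells given calcium and 100% = 1 mM EGTA wells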
MC4R antag cAMP = blocks human MC4R cAMP signaling; MC4R-expressing cells, MTII-stimulated cAMP, LANCE TR-FRET; inhibition, % at 6.5 µM; AID 540295; P32245; hit rate 0.48% among 360,000;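 active means inhibition above its plate's cutoff, the mean of tested wells on that plate plus 3 SD, cut at about 29% in these data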;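 further: 0% = Melanotan II alone and 100% = Melanotan II plus saturating MCL0020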
Target sequence (P32245 whole entry, looked up): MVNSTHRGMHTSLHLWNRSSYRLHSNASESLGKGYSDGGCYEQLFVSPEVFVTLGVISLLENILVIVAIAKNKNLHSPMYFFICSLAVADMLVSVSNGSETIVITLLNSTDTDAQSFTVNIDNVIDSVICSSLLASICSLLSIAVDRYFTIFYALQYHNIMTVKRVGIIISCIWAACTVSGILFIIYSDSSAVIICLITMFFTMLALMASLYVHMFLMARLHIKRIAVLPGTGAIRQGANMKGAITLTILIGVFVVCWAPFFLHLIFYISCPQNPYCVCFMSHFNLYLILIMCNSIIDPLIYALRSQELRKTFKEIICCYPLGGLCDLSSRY
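material = U2OS cells stably expressing human melanocortin 4 receptor (MC4R) | also added = Melanotan II challenge | dosing = single nominal compound dose of 6.5 µM | detection = TR-FRET with Eu-cAMP and labeled anti-cAMP, 671 nm | replication = singlicate | timing = compound 30 min, challenge 1 h, detection 1 h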
ATG4B inh = ATG4B (human) cysteine protease inhibition; hit rate 0.51% among 340,000; inhibition, % at 8.33 µM; Q9Y4P1; ATG4B cleavage of LC3-PLA2, NBD-HPC fluorescence, 1 h; in the data active means inhibition above about 40%
SMARCA2 act = increases SMARCA2 function in MMTV reporter cells; hit rate 1% among 370,000; MG213 cells, MMTV-luciferase reporter, dexamethasone, overnight; activation, % at 9.1 µM; AID 652017; in the data active means activation above about 7.8%;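 further: 0% = vehicle wells and 100% = reference activator wells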
MC4R ag barr = agonists of human melanocortin 4 receptor (MC4R) beta-arrestin. P32245. U2OS MC4R beta-arrestin complementation, luminescence; percent of melanotan II response, DMSO zero. activation, % at 8.9 µM. hit rate 0.98% among 360,000. AID 540308;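 active means activation above a per-plate cutoff, the mean activation of sample wells on that plate plus 3 SD, cut at about 8% in these data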
SMARCA2 act conf = confirmation of SMARCA2 (BRM) function activators | hit rate 30% among 3,500 | MG213 cells, MMTV-luciferase with dexamethasone, luminescence, overnight; MG213 cells expressing E1A, Rb sequestered; DMSO wells 0%, reference activator 100% | activation, % at 9.1 µM | shares compounds with SMARCA2 act;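 active means activation above its plate's cutoff, the mean activation of tested wells plus 3 SD, cut at about 7.9% in these data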
GAL4-VP16 Luc = activates GAL4-VP16 luciferase, flagging SMARCA2 activator hits; shares compounds with SMARCA2 act; HEK293 GAL4-VP16 pG5luc reporter, luciferase luminescence; scaled: DMSO wells 0%, SAHA wells 100%; activation, % at 9.1 µM; hit rate 41% among 3,500; AID 686939;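 active means activation above the solvent-only control well mean plus 3 SD, averaged across control plates, cut at about 5.2% in these data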
The depositor's hits bear a star; . = no result given.

SMILES | MPTP block | MC4R antag cAMP | ATG4B inh | SMARCA2 act | MC4R ag barr | SMARCA2 act conf | GAL4-VP16 Luc
CCOC(=O)c1c(C)oc2c1cc(O)c1ccccc12 | 0 | -7 | -7 | 8.1* | 6 | 9.8* | 13*
COc1ccc(NC(=O)c2cc3c([nH]c4ccccc43)c(C)n2)cc1 | 2 | 2 | -1 | 0 | -2 | . | .
CCN1CCN(c2cc(C)c3cc(NC(=S)N4CCN(c5ccccc5)CC4)ccc3n2)CC1 | -1 | 6 | -1 | 9.1* | 3 | 26* | 1
COC(=O)CN1CCN(C(=O)c2csc3ccccc23)CC1 | . | . | . | -4 | . | . | .
CCNC(=O)NC(=O)C(C)Sc1nc2cc(C(=O)OC)ccc2c(=O)n1-c1ccccc1 (stereo unspecified) | -3 | 3 | -1 | 9.4* | -1 | -1 | -1
COc1ccc(-c2cc(=O)n(-c3nc4ccccc4[nH]3)[nH]2)cc1 | 2 | -3 | 7 | 8.4* | -3 | 18* | 3
CN1CCN(c2ccc(NC(=O)CSc3ccccc3)cc2F)CC1 | -1 | 1 | -2 | 8.1* | 1 | 7 | 8.6*
COc1ccc(OCc2cc(C(=O)NC(C)c3csc(C)n3)no2)c(Cl)c1 (stereo unspecified) | 1 | 2 | -6 | 9.8* | -3 | 4 | 6.0*
Cc1ccccc1S(=O)Cc1ccc(C(=O)NCCN2CCOCC2)o1 (stereo unspecified) | 1 | 2 | -1 | -3 | -2 | . | .
Cc1ccc(NC(=S)Nc2cc(C)on2)cc1 | 3 | 0 | 2 | 8.6* | 1 | 4 | 13*
O=C(Cc1ccccc1[N+](=O)[O-])c1ccc2c(c1)OCO2 | -2 | -13 | 8 | 11* | -1 | 4 | 3
COC(=O)c1ccccc1NC(=S)NC(=O)COc1ccccc1Cl | 0 | 7 | 14 | -1 | 2 | . | .
CCN(CC)CCn1c(=S)[nH]c2cc3c(cc2c1=O)OCO3 | 1 | 2 | -4 | 8.7* | 0 | 3 | 0
Clc1ccc(-c2nc3ccc(Cl)cn3c2Cc2ccsc2)cc1 | 2 | . | . | 11* | . | 8.9* | 5
COC(=O)c1cc(C)nc(Nc2nc(C(N)Cc3ccc(Cl)cc3)cs2)n1 (stereo unspecified) | 4 | -6 | . | -2 | 3 | . | .
CCCCCCSc1ccc(-c2nc3ccc(C)cn3c2NCc2ccccc2)cc1OC | 3 | 2 | 8 | 2 | -2 | . | .
CC1(C)CC(=O)C=C(Nc2ccccc2NC(=O)c2ccc(F)cc2F)C1 | . | . | . | -1 | . | . | .
CC1(C)COC(c2cc3c(cc2Br)OCO3)OC1 | -3 | 5 | 4 | 8.1* | 6 | -1 | -2
CC(C)CSc1nnc(-c2ccco2)n1C | . | . | . | 8.4* | . | 8.9* | 2
O=C(N/N=C/c1ccc2c(c1)OCO2)C1COc2ccccc2O1 (stereo unspecified) | 0 | 4 | -12 | 8.5* | -1 | 5 | 1
COc1ccccc1NC(=O)OC1CC2CC1[C@H]1CCCCN1[C@H]2C (stereo partly specified) | . | . | . | -2 | . | . | .
O=C(/C=C/c1c(Cl)cccc1Cl)N1CCN(c2ncccn2)CC1 | 0 | 3 | 2 | -1 | 1 | . | .
COc1ccc(S[C@]2(C(=O)N3CCCC3)CC(=O)N(S(=O)(=O)c3ccc(F)cc3)[C@@H]2c2ccc(OC)cc2)cc1 | . | . | . | -4 | . | . | .
COc1ccc(NC(=O)CSc2c3c(nc4cc(Cl)ccc24)CCCC3)cc1OC | -1 | 17 | 0 | 9.4* | -2 | 3 | 1
O=C(OC12CCCN(C1)/C(=C/c1ccc(Cl)cc1)C2)c1ccc(F)cc1 (stereo unspecified) | . | . | . | -3 | . | . | .
SMILES | MPTP block | MC4R antag cAMP | ATG4B inh | SMARCA2 act | MC4R ag barr | SMARCA2 act conf | GAL4-VP16 Luc
NS(=O)(=O)c1ccc(CCNc2ccn3nc(-c4ccc(OCCN5CCOCC5)cc4)cc3n2)cc1 | 1 | 20 | . | -4 | -1 | . | .
CCCCCCCCN1C(=O)[C@@H](CC(=O)NCCCN2CCCC2=O)C[C@@]2(C(=O)OC)C1=C[C@H](C(C)(C)C)O[C@@H]2C | . | . | . | -1 | . | . | .
c1ccc2c(c1)[nH]c1c(N3CCC4(CC3)OCCO4)ncnc12 | 46 | 4 | -2 | . | -2 | . | .
COc1cccc(C(=O)NCC(=O)N/N=C/c2ccc3c(c2)OCO3)c1 | -1 | 1 | -3 | 8.0* | -2 | 2 | 0
CCN(CC)CCCNC(=O)CSc1nnc(-c2ccncc2)n1-c1ccc(OC)cc1 | . | . | . | -3 | . | . | .
CC(C)(C)c1nnc(NC(=O)c2ccc3c(c2)OCO3)s1 | -3 | 0 | -1 | 10* | 0 | 8.4* | 6.4*
C=CCN(CC#Cc1ccc(C(F)(F)F)cc1)Cc1ccc(OC)cc1OC | . | . | . | 3 | . | . | .
Cc1nc2ccc(NS(=O)(=O)c3ccc(F)c(F)c3)cc2s1 | 6 | -5 | -35 | -3 | 0 | . | .
CC(C)OCCCNC1=C(Cl)C(=O)c2ccccc2C1=O | 4 | -5 | -2 | 9.4* | 0 | 6 | 2
COC(=O)[C@]12C[C@H](CC(=O)NCc3ccc(OC)c(OC)c3)C(=O)N(CCC3=CCCCC3)C1=C[C@H](C(C)(C)C)O[C@@H]2C | . | . | . | -6 | . | . | .
CCOc1ccc(N=C2NC(=O)S/C2=C\c2ccc(Cl)cc2)cc1 | 16 | 0 | 6 | 0 | -2 | . | .
O=C(COC(=O)c1cccnc1Cl)Nc1nc(-c2ccccc2)cs1 | 5 | 3 | -4 | 9.9* | -1 | 1 | 2
CS(=O)(=O)Nc1ccc(C2=NN(S(C)(=O)=O)C(c3ccc4c(c3)OCO4)C2)cc1 (stereo unspecified) | 2 | -5 | 0 | 10* | -1 | 16* | 6.6*
O=C(NCCSc1ccccc1)c1ccc(Br)cc1 | 2 | 0 | 3 | 1 | -2 | . | .
O=C(Cn1sc2ccccc2c1=O)Nc1ccccc1 | 5 | 2 | . | 12* | -2 | 6 | 0
O=S1(=O)CC2c3ccc(F)cc3CN2CN1Cc1ccccc1 (stereo unspecified) | . | . | . | -2 | . | . | .
CC(=O)Nc1ccc(NCN2C(=O)[C@@H]3[C@H]4CC[C@H](C4)[C@@H]3C2=O)cc1 | -2 | 6 | -4 | 8.9* | 0 | -4 | 0
COc1ccc(-c2ccc(C(=O)C3CC3)cc2)cc1 | 1 | -3 | 5 | 10* | -1 | 8.2* | 15*
COc1ccc(C(=O)OCC(=O)c2ccc3c(c2)NC(=O)CO3)cc1OC | 0 | 3 | -15 | 8.6* | -2 | -2 | 1
C/C(=N\Nc1ccc([N+](=O)[O-])cc1)c1ccc(N)cc1 | 2 | 0 | 5 | 4 | -2 | . | .
COc1ccc2c(c1)[nH]c1c(=O)n(Cc3ccncc3)cnc12 | 0 | 5 | -1 | 8.6* | -2 | 3 | 1
Cn1c(N)c(C(=O)COC(=O)c2cc(S(=O)(=O)N3CCOCC3)ccc2F)c(=O)n(C)c1=O | -1 | -69 | -7 | 37* | -6 | 9.9* | 0
